{"source": "ChEMBL document CHEMBL3997766", "about": "“Synthesis and pre-clinical studies of new amino-acid ester thiazolide prodrugs” (Eur J Med Chem, 2017)", "key": {"Rattus norvegicus [1]": {"tested_on": "Rattus norvegicus", "assay": "Cmax in Sprague-Dawley rat assessed as Tizoxanide level in plasma at 6 mg/kg, iv administered as single dose", "format": "ADME, organism-based", "design": "dose 6 mg/kg, route intravenous", "conditions": "in vivo", "method_in_brief": "(§1)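 Rats in groups of three received one compound as a single oral dose (30 mg/kg) or a single intravenous injection (6 mg/kg), with four compounds studied separately. Serial blood samples were drawn at 5, 10, 15 and 30 min and at 1, 2, 4, 8, 23 and 24 h post-dose. Plasma parent drug and metabolites were quantified and PK parameters were derived.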"}, "Rattus norvegicus [2]": {"tested_on": "Rattus norvegicus", "assay": "AUC (0 to t) in male Sprague-Dawley rat assessed as Tizoxanide-glucuronide level in plasma at 6 mg/kg, iv administered as single dose", "format": "ADME, organism-based", "conditions": "in vivo", "method_in_brief": "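Plasma tizoxanide and tizoxanide glucuronide were measured and PK parameters derived. AUCs were dose-corrected to 30 mg/kg for bioavailability.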"}, "Rattus norvegicus [3]": {"tested_on": "Rattus norvegicus", "assay": "Elimination half life in Sprague-Dawley rat assessed as Tizoxanide level at 28 mg/kg, po", "format": "ADME, organism-based", "conditions": "in vivo"}, "Rattus norvegicus [4]": {"tested_on": "Rattus norvegicus", "assay": "Toxicity in Sprague-Dawley rat assessed as effect on tidal volume at 100 to 1000 mg/kg administered as single dose via oral gavage", "format": "organism-based", "conditions": "in vivo", "method_in_brief": "(§2)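 Respiratory safety study: conscious rats, 3 groups of 6 (3M/3F), given single oral-gavage doses of 100, 300 or 1000 mg/kg, with an untreated control group. Respiratory rate (breaths per minute), tidal volume and minute volume were recorded, and mortality was noted.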"}, "Rattus norvegicus [5]": {"tested_on": "Rattus norvegicus", "assay": "Cmax in Sprague-Dawley rat assessed as tizoxanide-glucuronide level in plasma at 30 mg/kg, po administered as single dose", "format": "ADME, organism-based", "design": "dose 30 mg/kg, route oral", "conditions": "in vivo", "method_in_brief": "as §1"}, "Rattus norvegicus [6]": {"tested_on": "Rattus norvegicus", "assay": "Neurotoxicity in Sprague-Dawley rat assessed as decreased activity at 1000 mg/kg administered via oral gavage as single dose after 4 to 24 hrs", "format": "toxicity, organism-based", "conditions": "in vivo", "method_in_brief": "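Three groups of 10 rats (5M/5F) received a single dose by oral gavage of 100, 300 or 1000 mg/kg, and an untreated group served as control. Clinical signs of CNS effects were recorded at 4 and 24 h after treatment.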"}, "Rattus norvegicus [7]": {"tested_on": "Rattus norvegicus", "assay": "Toxicity in Sprague-Dawley rat assessed as effect on respiratory rate by measuring minute volume dose at 100 to 300 mg/kg administered as single dose via oral gavage", "format": "organism-based", "conditions": "in vivo", "method_in_brief": "as §2"}, "Rattus norvegicus [8]": {"tested_on": "Rattus norvegicus", "assay": "Toxicity in Sprague-Dawley rat assessed as effect on respiratory rate by measuring minute volume dose at 1000 mg/kg administered as single dose via oral gavage", "format": "organism-based", "conditions": "in vivo", "method_in_brief": "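Conscious rats in three groups of six (3M/3F) got single oral gavage doses of 100, 300 or 1000 mg/kg, with an untreated control group. Respiratory rate (breaths per minute), tidal volume and minute volume were recorded.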"}, "Rattus norvegicus [9]": {"tested_on": "Rattus norvegicus", "assay": "Toxicity in Sprague-Dawley rat assessed as effect on food consumption at 10 to 75 mg/kg administered as oral gavage qd for 28 consecutive days measured once per week during compound dosing", "format": "organism-based", "conditions": "in vivo", "method_in_brief": "(§3)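 Sub-acute study in Sprague-Dawley rats: 10, 30 or 75 mg/kg given orally once a day for 28 consecutive days as a yellow suspension. There were 4 groups of up to 30 rats each (15M/15F), including a control. Body weight, clinical observations and terminal findings were assessed.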"}, "Rattus norvegicus [10]": {"tested_on": "Rattus norvegicus", "assay": "Toxicity in Sprague-Dawley rat at 10 to 75 mg/kg administered as oral gavage qd for 28 consecutive days by ophthalmoscopic method", "format": "organism-based", "conditions": "in vivo", "method_in_brief": "as §3"}, "Rattus norvegicus [11]": {"tested_on": "Rattus norvegicus", "assay": "Toxicity in Sprague-Dawley rat assessed as decrease in serum alanine transferase level at 75 mg/kg administered as oral gavage qd for 28 consecutive days followed by 2 weeks recovery period measured on day 43", "format": "organism-based", "conditions": "in vivo, 336 h", "method_in_brief": "(§4)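 Sub-acute study in Sprague-Dawley rats dosed orally with a suspension at 10, 30 and 75 mg/kg once daily for 28 consecutive days. Four groups of up to 30 rats each (15M/15F).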"}, "Rattus norvegicus [12]": {"tested_on": "Rattus norvegicus", "assay": "Toxicity in Sprague-Dawley rat assessed as decrease in serum total albumin level at 75 mg/kg administered as oral gavage qd for 28 consecutive days followed by 2 weeks recovery period measured on day 43", "format": "organism-based", "conditions": "in vivo, 336 h", "method_in_brief": "as §4"}, "Rattus norvegicus [13]": {"tested_on": "Rattus norvegicus", "assay": "Toxicity in Sprague-Dawley rat assessed as eosinophilic cytoplasmic bodies in epithelial cells of stomach at 10 to 75 mg/kg administered as oral gavage qd for 28 consecutive days measured on day 29 by microscopic method", "format": "organism-based", "conditions": "in vivo", "method_in_brief": "as §3"}, "Rattus norvegicus [14]": {"tested_on": "Rattus norvegicus", "assay": "Toxicity in Sprague-Dawley rat assessed as mucosal hyperplasia in duodenum at 75 mg/kg administered as oral gavage qd for 28 consecutive days measured on day 29 by microscopic method", "format": "organism-based", "conditions": "in vivo", "method_in_brief": "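Sub-acute oral toxicity study in Sprague-Dawley rats. The drug was given once daily for 28 consecutive days at 10, 30 or 75 mg/kg, formulated as a suspension. There were 4 groups of up to 30 rats each (15 male, 15 female). The study evaluated systemic exposure to the drug.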"}, "Plasma": {"tested_on": "Plasma", "assay": "Drug metabolism in Sprague-Dawley rat assessed as tizoxanide level in plasma administered via oral gavage qd for 28 consecutive days", "format": "ADME", "method_in_brief": "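In a sub-acute study, Sprague-Dawley rats were dosed once daily for 28 consecutive days at 10, 30 or 75 mg/kg, given as a yellow suspension. There were four groups of up to 30 rats each (15M/15F) to assess systemic exposure.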"}, "Rattus norvegicus [15]": {"tested_on": "Rattus norvegicus", "assay": "Toxicity in Sprague-Dawley rat assessed as erosions in stomach at 75 mg/kg administered as oral gavage qd for 28 consecutive days followed by 2 weeks recovery period by microscopic method", "format": "organism-based", "conditions": "in vivo, 336 h", "method_in_brief": "as §4"}, "Rattus norvegicus [16]": {"tested_on": "Rattus norvegicus", "assay": "Toxicity in Sprague-Dawley rat assessed as eosinophilic cytoplasmic bodies in epithelial cells of duodenum at 75 mg/kg administered as oral gavage qd for 28 consecutive days followed by 2 weeks recovery period by microscopic method", "format": "organism-based", "conditions": "in vivo, 336 h", "method_in_brief": "as §4"}, "Canis familiaris [17]": {"tested_on": "Canis familiaris", "assay": "Toxicity in Beagle dog assessed as early death at 5 to 25 mg/kg, po administered as gelatin capsule once daily for 28 days followed by 2 weeks recovery period measured on day 43", "format": "organism-based, Canis lupus familiaris", "conditions": "in vivo", "method_in_brief": "(§5)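 Sub-acute study in Beagle dogs: 5, 15 or 25 mg/kg/day given orally in a single gelatin capsule once a day for 28 consecutive days to assess systemic exposure and toxicity, with NOAEL determination.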"}, "Canis familiaris [18]": {"tested_on": "Canis familiaris", "assay": "Toxicity in Beagle dog assessed as emesis at 25 mg/kg, po administered as gelatin capsule once daily for 28 days measured on day 29 followed by 2 weeks recovery period measured on day 43", "format": "organism-based, Canis lupus familiaris", "conditions": "in vivo", "method_in_brief": "(§6)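 Sub-acute study in Beagle dogs dosed orally by gelatin capsule at 5, 15 and 25 mg/kg once a day for 28 consecutive days.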"}, "Canis familiaris [19]": {"tested_on": "Canis familiaris", "assay": "Toxicity in Beagle dog assessed as effect on urinalysis parameters up to 25 mg/kg, po administered as gelatin capsule once daily for 28 days measured on day 29", "format": "organism-based, Canis lupus familiaris", "conditions": "in vivo, 672 h", "method_in_brief": "as §6"}, "Canis familiaris [20]": {"tested_on": "Canis familiaris", "assay": "Toxicity in Beagle dog assessed as decrease in cholesterol level at 25 mg/kg, po administered as gelatin capsule once daily for 28 days followed by two weeks of recovery period", "format": "organism-based, Canis lupus familiaris", "conditions": "in vivo, 672 h", "method_in_brief": "as §6"}, "Canis familiaris [21]": {"tested_on": "Canis familiaris", "assay": "Toxicity in Beagle dog assessed as organ weight up to 25 mg/kg, po administered as gelatin capsule once daily for 28 days", "format": "organism-based, Canis lupus familiaris", "conditions": "in vivo, 672 h", "method_in_brief": "as §6"}, "Canis familiaris [22]": {"tested_on": "Canis familiaris", "assay": "Toxicity in Beagle dog up to 25 mg/kg, po administered as gelatin capsule once daily for 28 days measured on day 29", "format": "organism-based, Canis lupus familiaris", "conditions": "in vivo, 672 h", "method_in_brief": "as §6"}, "Canis familiaris [23]": {"tested_on": "Canis familiaris", "assay": "Drug metabolism in Beagle dog assessed as tizoxanide level in plasma administered orally as gelatin capsule once daily for 28 days measured on day 1 and 29", "format": "ADME, Canis lupus familiaris", "conditions": "po, 672 h", "method_in_brief": "(§7)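 Beagle dogs received the drug orally in a single gelatin capsule at 5, 15 or 25 mg/kg once daily for 28 consecutive days in a sub-acute toxicity study assessing systemic exposure.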"}, "Canis familiaris [24]": {"tested_on": "Canis familiaris", "assay": "Drug metabolism in Beagle dog assessed as tizoxanide-glucuronide level in plasma administered orally as gelatin capsule once daily for 28 days measured on day 1 and 29", "format": "ADME, Canis lupus familiaris", "conditions": "po, 672 h", "method_in_brief": "as §7"}, "Canis familiaris [25]": {"tested_on": "Canis familiaris", "assay": "Toxicity in Beagle dog administered orally as gelatin capsule once daily for 28 days", "design": "species or system Canis lupus familiaris", "conditions": "in vivo, po, 672 h", "method_in_brief": "as §5"}}}
{"smiles": "CC(C)(C)[C@H](N)C(=O)Oc1ccccc1C(=O)Nc1ncc([N+](=O)[O-])s1.Cl", "values": [{"measurement": "Cmax", "setting": "Rattus norvegicus [1]", "value": 12800, "unit": "ng/mL"}, {"measurement": "AUCt", "setting": "Rattus norvegicus [2]", "value": 13600, "unit": "ng·h/mL"}, {"measurement": "beta t1/2", "setting": "Rattus norvegicus [3]", "value": 33, "unit": "min"}, {"measurement": "Activity", "setting": "Rattus norvegicus [4]", "value": "Toxic"}, {"measurement": "Cmax", "setting": "Rattus norvegicus [5]", "value": 18600, "unit": "ng/mL"}, {"measurement": "Activity", "setting": "Rattus norvegicus [6]", "value": "Toxic"}, {"measurement": "Activity", "setting": "Rattus norvegicus [7]", "value": "Non-Toxic"}, {"measurement": "Activity", "setting": "Rattus norvegicus [8]", "value": "Toxic"}, {"measurement": "Activity", "setting": "Rattus norvegicus [9]", "value": "Non-Toxic"}, {"measurement": "Activity", "setting": "Rattus norvegicus [10]", "value": "Non-Toxic"}, {"measurement": "Activity", "setting": "Rattus norvegicus [11]", "value": "Toxic"}, {"measurement": "Activity", "setting": "Rattus norvegicus [12]", "value": "Toxic"}, {"measurement": "Activity", "setting": "Rattus norvegicus [13]", "value": "Toxic"}, {"measurement": "Activity", "setting": "Rattus norvegicus [14]", "value": "Toxic"}, {"measurement": "Drug metabolism", "setting": "Plasma", "value": "Dose-dependent effect"}, {"measurement": "Activity", "setting": "Rattus norvegicus [15]", "value": "Non-Toxic"}, {"measurement": "Activity", "setting": "Rattus norvegicus [16]", "value": "Non-Toxic"}, {"measurement": "Activity", "setting": "Canis familiaris [17]", "value": "Non-Toxic"}, {"measurement": "Activity", "setting": "Canis familiaris [18]", "value": "Non-Toxic"}, {"measurement": "Activity", "setting": "Canis familiaris [19]", "value": "Non-Toxic"}, {"measurement": "Activity", "setting": "Canis familiaris [20]", "value": "Non-Toxic"}, {"measurement": "Activity", "setting": "Canis familiaris [21]", "value": "Non-Toxic"}, {"measurement": "Activity", "setting": "Canis familiaris [22]", "value": "Non-Toxic"}, {"measurement": "Drug metabolism", "setting": "Canis familiaris [23]", "value": "Dose-dependent effect"}, {"measurement": "Drug metabolism", "setting": "Canis familiaris [24]", "value": "Dose-dependent effect"}, {"measurement": "NOAEL", "setting": "Canis familiaris [25]", "value": 25, "unit": "mg/kg/day"}]}
